Source: ChEMBL document CHEMBL4038305, “Benzoxaborole Antimalarial Agents. Part 5. Lead Optimization of Novel Amide Pyrazinyloxy Benzoxaboroles and Identification of a Preclinical Candidate” (J Med Chem, 2017)

Each compound was assayed on Plasmodium berghei (assay: Antimalarial activity against Plasmodium berghei infected in Swiss Webster mouse assessed as mouse survival rate at 0.4 mg/kg administered once daily via oral gavage for 4 consecutive days beginning 1 hr after infection measured on day 4 post infection relative to control). Conditions: not given.
Assay type: functional
In short: (§1)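 Mice given an intraperitoneal injection of P. berghei-infected erythrocytes taken from a previously infected animal. Oral dosing once daily for 4 consecutive days, starting 1 h after infection. Vehicle: polyethylene glycol 300/propylene glycol/water (weight ratio 55/25/20). Percent survival recorded daily from day 4 to day 20. Chloroquine 30 mg/kg and vehicle-only groups served as controls.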
`Cc1c(Oc2cnc(C(=O)N3CC(O)(C(F)(F)F)C3)cn2)ccc2c1B(O)OC2` was tested, and the survival at 0.4 mg/kg was 100%.

Each compound was assayed on Plasmodium berghei (assay: Antimalarial activity against Plasmodium berghei infected in Swiss Webster mouse assessed as mouse survival rate at 100 mg/kg administered once daily via oral gavage for 4 consecutive days beginning 1 hr after infection measured on day 6 post infection relative to control). Conditions: not given.
Assay type: functional
In short: as §1
With `Cc1c(Oc2cnc(C(=O)N3CC(O)(C(F)(F)F)C3)cn2)ccc2c1B(O)OC2` the survival at 100 mg/kg was 100%.

Each compound was assayed on Plasmodium berghei (assay: Antimalarial activity against Plasmodium berghei infected in Swiss Webster mouse assessed as mouse survival rate administered once daily via oral gavage for 4 consecutive days beginning 1 hr after infection measured on day 4 post infection). Conditions: not given.
Assay type: functional
In short: as §1
Compound `Cc1c(Oc2cnc(C(=O)N3CC(O)(C(F)(F)F)C3)cn2)ccc2c1B(O)OC2` has an ED90 of 5.7 mg/kg.

These compounds were tested on Plasmodium berghei (assay: Antimalarial activity against Plasmodium berghei infected in Swiss Webster mouse assessed as mouse survival rate at 11 mg/kg administered once daily via oral gavage for 4 consecutive days beginning 1 hr after infection measured on day 4 post infection relative to control). Conditions: not given.
Assay type: functional
In short: (§2)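 P. berghei-infected erythrocytes taken from a previously infected mouse were injected intraperitoneally. Oral dosing, once daily for 4 consecutive days, began 1 h after infection, in polyethylene glycol 300/propylene glycol/water (55/25/20 by weight). Chloroquine at 30 mg/kg was the positive control, with a vehicle-only group. Percent survival was recorded daily from day 4 to day 20.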
Work on `Cc1c(Oc2cnc(C(=O)N3CC(O)(C(F)(F)F)C3)cn2)ccc2c1B(O)OC2` yielded a survival at 11 mg/kg of 100%.

These compounds were tested on Plasmodium berghei (assay: Antimalarial activity against Plasmodium berghei infected in Swiss Webster mouse assessed as mouse survival rate at 0.4 mg/kg administered once daily via oral gavage for 4 consecutive days beginning 1 hr after infection measured on day 7 post infection relative to control). Conditions: not given.
Assay type: functional
In short: as §1
Work on `Cc1c(Oc2cnc(C(=O)N3CC(O)(C(F)(F)F)C3)cn2)ccc2c1B(O)OC2` yielded a survival at 0.4 mg/kg of 0%.

Each compound was assayed on Plasmodium berghei (assay: Antimalarial activity against Plasmodium berghei infected in Swiss Webster mouse assessed as mouse survival rate at 0.4 mg/kg administered once daily via oral gavage for 4 consecutive days beginning 1 hr after infection measured on day 6 post infection relative to control). Conditions: not given.
Assay type: functional
In short: as §1
`Cc1c(Oc2cnc(C(=O)N3CC(O)(C(F)(F)F)C3)cn2)ccc2c1B(O)OC2` was tested, and the survival at 0.4 mg/kg was 100%.

Each compound was assayed on Plasmodium berghei (assay: Antimalarial activity against Plasmodium berghei infected in Swiss Webster mouse assessed as mouse survival rate at 11 mg/kg administered once daily via oral gavage for 4 consecutive days beginning 1 hr after infection measured on day 5 post infection relative to control). Conditions: not given.
Assay type: functional
In short: as §2
Compound `Cc1c(Oc2cnc(C(=O)N3CC(O)(C(F)(F)F)C3)cn2)ccc2c1B(O)OC2` has a survival at 11 mg/kg of 100%.

The compounds below were run on Plasmodium berghei (assay: Antimalarial activity against Plasmodium berghei infected in Swiss Webster mouse assessed as mouse survival rate at 100 mg/kg administered once daily via oral gavage for 4 consecutive days beginning 1 hr after infection measured on day 8 post infection relative to control). Conditions: not given.
Assay type: functional
In short: as §1
For `Cc1c(Oc2cnc(C(=O)N3CC(O)(C(F)(F)F)C3)cn2)ccc2c1B(O)OC2`, the survival at 100 mg/kg was 100%.

What follows are compounds tested on Plasmodium falciparum (assay: Antimalarial activity against chloroquine-sensitive Plasmodium falciparum 3D7 infected in human erythrocytes assessed as reduction in [3H]-hypoxanthine incorporation preincubated for 24 hrs followed by [3H]-hypoxanthine addition measured after 24 hrs by scintillation counting method). Conditions: not given.
Assay type: functional, cell-based
In short: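 P. falciparum 3D7 cultures were exposed to the compound for 48 h, with atovaquone as the reference control. IC50 was taken from three replicates.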
`Cc1c(Oc2cnc(C(=O)N3CC(O)(C(F)(F)F)C3)cn2)ccc2c1B(O)OC2` was tested, and the IC50 was 8 nM.

Each compound was assayed on Plasmodium berghei (assay: Antimalarial activity against Plasmodium berghei infected in Swiss Webster mouse assessed as mouse survival rate at 3.7 mg/kg administered once daily via oral gavage for 4 consecutive days beginning 1 hr after infection measured on day 7 post infection relative to control). Conditions: not given.
Assay type: functional
In short: as §2
With `Cc1c(Oc2cnc(C(=O)N3CC(O)(C(F)(F)F)C3)cn2)ccc2c1B(O)OC2` the survival at 3.7 mg/kg was 0%.

What follows are compounds tested on Plasmodium berghei (assay: Antimalarial activity against Plasmodium berghei infected in Swiss Webster mouse assessed as mouse survival rate at 0.1 mg/kg administered once daily via oral gavage for 4 consecutive days beginning 1 hr after infection measured on day 4 post infection relative to control). Conditions: not given.
Assay type: functional
In short: as §1
`Cc1c(Oc2cnc(C(=O)N3CC(O)(C(F)(F)F)C3)cn2)ccc2c1B(O)OC2` gave a survival at 0.1 mg/kg of 100%.

Each compound was assayed on Plasmodium berghei (assay: Antimalarial activity against Plasmodium berghei infected in Swiss Webster mouse assessed as mouse survival rate at 33 mg/kg administered once daily via oral gavage for 4 consecutive days beginning 1 hr after infection measured on day 8 post infection relative to control). Conditions: not given.
Assay type: functional
In short: as §2
With `Cc1c(Oc2cnc(C(=O)N3CC(O)(C(F)(F)F)C3)cn2)ccc2c1B(O)OC2` the survival at 33 mg/kg was 100%.

What follows are compounds tested on Plasmodium berghei (assay: Antimalarial activity against Plasmodium berghei infected in Swiss Webster mouse assessed as mouse survival rate at 100 mg/kg administered once daily via oral gavage for 4 consecutive days beginning 1 hr after infection measured on day 10 post infection relative to control). Conditions: not given.
Assay type: functional
In short: as §1
`Cc1c(Oc2cnc(C(=O)N3CC(O)(C(F)(F)F)C3)cn2)ccc2c1B(O)OC2` gave a survival at 100 mg/kg of 100%.

Each compound was assayed on Plasmodium berghei (assay: Antimalarial activity against Plasmodium berghei infected in Swiss Webster mouse assessed as mouse survival rate at 33 mg/kg administered once daily via oral gavage for 4 consecutive days beginning 1 hr after infection measured on day 11 post infection relative to control). Conditions: not given.
Assay type: functional
In short: as §2
Compound `Cc1c(Oc2cnc(C(=O)N3CC(O)(C(F)(F)F)C3)cn2)ccc2c1B(O)OC2` has a survival at 33 mg/kg of 50%.

The compounds below were run on Plasmodium berghei (assay: Antimalarial activity against Plasmodium berghei infected in Swiss Webster mouse assessed as mouse survival rate at 0.4 mg/kg administered once daily via oral gavage for 4 consecutive days beginning 1 hr after infection measured on day 5 post infection relative to control). Conditions: not given.
Assay type: functional
In short: as §1
Compound `Cc1c(Oc2cnc(C(=O)N3CC(O)(C(F)(F)F)C3)cn2)ccc2c1B(O)OC2` has a survival at 0.4 mg/kg of 100%.

These compounds were tested on Plasmodium berghei (assay: Antimalarial activity against Plasmodium berghei infected in Swiss Webster mouse assessed as mouse survival rate at 11 mg/kg administered once daily via oral gavage for 4 consecutive days beginning 1 hr after infection measured on day 7 post infection relative to control). Conditions: not given.
Assay type: functional
In short: as §2
With `Cc1c(Oc2cnc(C(=O)N3CC(O)(C(F)(F)F)C3)cn2)ccc2c1B(O)OC2` the survival at 11 mg/kg was 100%.

What follows are compounds tested on Plasmodium falciparum (assay: Antimalarial activity against chloroquine-resistant Plasmodium falciparum W2 infected in human erythrocytes after 48 hrs by YOYO-1 dye based flow cytometric analysis). Conditions: W2, 48 h.
Assay type: functional, cell-based
In short: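 P. falciparum W2 cultures were exposed to the compound for 48 h, with artemisinin and chloroquine as reference controls. IC50 was taken from two independent replicates.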
`Cc1c(Oc2cnc(C(=O)N3CC(O)(C(F)(F)F)C3)cn2)ccc2c1B(O)OC2` was tested, and the IC50 was 6.6 nM.

These compounds were tested on Plasmodium berghei (assay: Antimalarial activity against Plasmodium berghei infected in Swiss Webster mouse assessed as mouse survival rate at 33 mg/kg administered once daily via oral gavage for 4 consecutive days beginning 1 hr after infection measured on day 4 post infection relative to control). Conditions: not given.
Assay type: functional
In short: as §2
For `Cc1c(Oc2cnc(C(=O)N3CC(O)(C(F)(F)F)C3)cn2)ccc2c1B(O)OC2`, the survival at 33 mg/kg was 100%.

The compounds below were run on Plasmodium berghei (assay: Antimalarial activity against Plasmodium berghei infected in Swiss Webster mouse assessed as mouse survival rate at 3.7 mg/kg administered once daily via oral gavage for 4 consecutive days beginning 1 hr after infection measured on day 6 post infection relative to control). Conditions: not given.
Assay type: functional
In short: as §2
Work on `Cc1c(Oc2cnc(C(=O)N3CC(O)(C(F)(F)F)C3)cn2)ccc2c1B(O)OC2` yielded a survival at 3.7 mg/kg of 100%.

These compounds were tested on Plasmodium berghei (assay: Antimalarial activity against Plasmodium berghei infected in Swiss Webster mouse assessed as mouse survival rate at 100 mg/kg administered once daily via oral gavage for 4 consecutive days beginning 1 hr after infection measured on day 14 post infection relative to control). Conditions: not given.
Assay type: functional
In short: as §1
`Cc1c(Oc2cnc(C(=O)N3CC(O)(C(F)(F)F)C3)cn2)ccc2c1B(O)OC2` gave a survival at 100 mg/kg of 100%.

These compounds were tested on Plasmodium berghei (assay: Antimalarial activity against Plasmodium berghei infected in Swiss Webster mouse assessed as mouse survival rate at 0.1 mg/kg administered once daily via oral gavage for 4 consecutive days beginning 1 hr after infection measured on day 5 post infection relative to control). Conditions: not given.
Assay type: functional
In short: as §1
For `Cc1c(Oc2cnc(C(=O)N3CC(O)(C(F)(F)F)C3)cn2)ccc2c1B(O)OC2`, the survival at 0.1 mg/kg was 100%.

These compounds were tested on Plasmodium berghei (assay: Antimalarial activity against Plasmodium berghei infected in Swiss Webster mouse assessed as mouse survival rate at 100 mg/kg administered once daily via oral gavage for 4 consecutive days beginning 1 hr after infection measured on day 9 post infection relative to control). Conditions: not given.
Assay type: functional
In short: as §1
`Cc1c(Oc2cnc(C(=O)N3CC(O)(C(F)(F)F)C3)cn2)ccc2c1B(O)OC2` gave a survival at 100 mg/kg of 100%.

What follows are compounds tested on Plasmodium berghei (assay: Antimalarial activity against Plasmodium berghei infected in Swiss Webster mouse assessed as mouse survival rate at 100 mg/kg administered once daily via oral gavage for 4 consecutive days beginning 1 hr after infection measured on day 5 post infection relative to control). Conditions: not given.
Assay type: functional
In short: as §1
For `Cc1c(Oc2cnc(C(=O)N3CC(O)(C(F)(F)F)C3)cn2)ccc2c1B(O)OC2`, the survival at 100 mg/kg was 100%.

These compounds were tested on Plasmodium berghei (assay: Antimalarial activity against Plasmodium berghei infected in Swiss Webster mouse assessed as mouse survival rate at 0.1 mg/kg administered once daily via oral gavage for 4 consecutive days beginning 1 hr after infection measured on day 7 post infection relative to control). Conditions: not given.
Assay type: functional
In short: as §1
`Cc1c(Oc2cnc(C(=O)N3CC(O)(C(F)(F)F)C3)cn2)ccc2c1B(O)OC2` gave a survival at 0.1 mg/kg of 0%.

The compounds below were run on Plasmodium berghei (assay: Antimalarial activity against Plasmodium berghei infected in Swiss Webster mouse assessed as mouse survival rate at 3.7 mg/kg administered once daily via oral gavage for 4 consecutive days beginning 1 hr after infection measured on day 5 post infection relative to control). Conditions: not given.
Assay type: functional
In short: as §2
In the case of `Cc1c(Oc2cnc(C(=O)N3CC(O)(C(F)(F)F)C3)cn2)ccc2c1B(O)OC2`, the survival at 3.7 mg/kg is reported as 100%.
